Published values from different studies.
Each line is one published result; the experiments were not run side by side.
Target: Receptor tyrosine-protein kinase erbB-2 (ERBB2, Homo sapiens, UniProt P04626)

The remaining signal of `C#Cc1cccc(Nc2ncnc3cc(OCCOC)c(OCCOC)cc23)c1` is reported as 52.8% (cell-free assay; 0.5 µM).
With `NS(=O)(=O)c1cc(NC(=O)C2(c3ccccc3Cl)CC2)ccc1Oc1cccc(Cl)c1` the remaining binding was 49% (cell-free assay; competition with immobilised ligand; 1 µM).
`Nc1ncnc2occ(-c3ccc(NC(=O)Nc4cc(C(F)(F)F)ccc4F)cc3)c12` gave a remaining signal of 0% (cell-free assay; inhibitor; 20 µM).
`CCCCNc1ncc2c(-c3ccc(F)cc3)nn(C[C@H]3CC[C@H](N)CC3)c2n1` has an inhibition of 77.8% (target engagement in cells; inhibitor; chemoproteomics; 20 mM).
`Cc1ccc(NC(=O)c2ccc(C)c(C(F)(F)F)c2)cc1C#Cc1nn(C2CCC(O)CC2)c2ncnc(N)c12` (centres unmarked) gave a remaining signal of 4% (cell-free assay; 10 µM).
For `Nc1nc(Nc2ccc(S(N)(=O)=O)cc2)nn1C(=O)c1c(F)cccc1F`, the remaining signal was 91.1% (cell-free assay; 0.5 µM).
`COc1cccc2c(NCc3ccccc3)nc(-n3c(N)nc4ccccc43)nc12` gave an inhibition of 32.6% (target engagement in cells; inhibitor; chemoproteomics; 20 mM).
`C[C@H](c1ccnc(Nc2nc3ccc(-c4cc(N(C)C)ncn4)cc3[nH]2)c1)N1CCN(C(=O)CC(F)(F)F)CC1` has a remaining binding of 100% (cell-free assay; competition with immobilised ligand; 0.1 µM).
For `N#CCCc1ccc2c(c1)-c1[nH]c3ccc([N+](=O)[O-])cc3c1CC(=O)N2`, the remaining signal was 98.6% (cell-free assay; 0.5 µM).
`C=CC(=O)Nc1cc(Nc2nccc(Nc3cc(Cl)c(F)cc3C(C)(C)O)n2)c(OC)cc1N1CC[C@@H](N(C)C)C1` gave an inhibition of 73% (enzyme activity; inhibitor; 1 µM).
For `C[C@@H]1CN(c2cc(-c3nn(C)c4ccc(OC5(C)CC5)cc34)ncn2)C[C@H](C)O1`, the remaining binding was 80% (cell-free assay; competition with immobilised ligand; 1 µM).
With `CN1CC(Oc2cnc(C#N)cc2-c2ccn3nc(NC(=O)C4CC4)cc3c2)C1` the inhibition was -3% (enzyme activity; inhibitor; 1 µM).
The remaining signal of `COc1cc(Nc2c(C#N)cnc3cc(OCCCN4CCN(C)CC4)c(OC)cc23)c(Cl)cc1Cl` is reported as 32.9% (cell-free assay; 0.5 µM).
`COc1cc2nccc(Oc3ccc(NC(=O)c4c5n(n(-c6ccc(F)cc6)c4=O)CCCC5)cc3)c2cc1OC` has an inhibition of -1% (enzyme activity; inhibitor; 0.1 µM).
`CN(C)C(=O)Cn1cc(-c2nc([C@@](C)(c3ccc(-c4cnc(N)nc4)cc3)C3CC3)no2)cn1` gave a remaining binding of 100% (cell-free assay; competition with immobilised ligand; 1 µM).
For `O=C(CSc1nc2nccnc2c(=O)n1CCc1ccccc1)Nc1nccs1`, the inhibition was -11% (enzyme activity; inhibitor; 10 µM).
For `C[C@@]1(Cc2ccc(C#N)cc2)C(=O)N(c2cc(Cl)cc(Cl)c2)c2ncc(C(=O)NC3(c4nc(C5CCC5)no4)CC3)n21`, the remaining binding was 100% (cell-free assay; competition with immobilised ligand; 1 µM).
`COc1cc2ncnc(Nc3ccc(Oc4ccccc4)cc3C)c2cc1OC` gave an inhibition of 55% (enzyme activity; inhibitor; 1 µM).
With `COc1ccc2c(c1)O[C@@H](c1ccc(OC)c(OC)c1)C[C@H]2NC(=O)C1(c2ccc3c(c2)OC(F)(F)O3)CC1` the remaining binding was 75% (cell-free assay; competition with immobilised ligand; 1 µM).
`Cc1sc(C(=O)NC2COC2)cc1-n1cc(NC(=O)Nc2c(F)cccc2Cl)cn1` gave a remaining activity of 64.1% (enzyme activity; inhibitor; 10 µM).
The remaining activity of `CC(C)(C)c1nc2c(s1)c1nc(N)ncc1c1ccc(NS(=O)(=O)c3c(F)cccc3F)c(F)c12` is reported as 109% (enzyme activity; inhibitor; radiometric; 1 µM).
For `N#Cc1ccc(Nc2ccc3[nH]c(=O)[nH]c3c2)c(Cl)c1`, the remaining binding was 100% (cell-free assay; competition with immobilised ligand; 1 µM).
For `CC#CC(=O)Nc1cc2c(Nc3ccc(F)c(Cl)c3)ncnc2cn1`, the remaining signal was 2.36% (cell-free assay; 0.5 µM).
The activity vs control of `Cc1ccc(C(=O)NCc2ccsc2)cc1C#Cc1cn(C(C)C)c2ncnc(N)c12` is reported as 66% (enzyme activity; inhibitor; 1 µM).
`Clc1ccc(Nc2nnc(Cc3ccncc3)c3ccccc23)cc1` has a remaining signal of 101% (cell-free assay; 0.5 µM).
`CCCOc1ccc([C@H]2[C@H](C(=O)O)[C@@H](c3ccc4c(c3)OCO4)CN2CC(=O)Nc2c(CC)cccc2CC)cc1` gave a remaining binding of 79% (cell-free assay; competition with immobilised ligand; 1 µM).
